From ChEMBL document CHEMBL1629497, “Synthesis and biological evaluation of new N-alkyl 1-aryl-5-(1H-pyrrol-1-yl)-1H-pyrazole-3-carboxamides as cannabinoid receptor ligands” (Eur J Med Chem, 2010)
Activity calls are given as the source filed them. The calls are words filed in the database; no cut-off is given here.

Key:
Rattus norvegicus [1] = experiment: Antiobesity activity in diet-induced obese Wistar rat assessed as water intake at 10 mg/kg, ip measured after 24 hrs relative to vehicle-treated control; assay type: functional, organism-based; set-up: dose 10 mg/kg
In short: (§1)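 Adult male Wistar rats (~500 g) were individually housed on an inverted 12:12 h cycle with free access to chow and water. Groups of 7–8, matched for body weight and 3-day food intake, received vehicle or compound i.p. (saline with a few drops of Tween 80, 3 mL/kg) 30 min before lights off. Food and water were weighed at 1–6 h and 24 h. Analysis was by ANOVA and Mann-Whitney.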

Rattus norvegicus [2] = experiment: Antiobesity activity in diet-induced obese Wistar rat assessed as water intake at 1 mg/kg, ip measured after 24 hrs relative to vehicle-treated control; assay type: functional, organism-based; set-up: dose 1 mg/kg; in short: as §1
Rattus norvegicus [3] = experiment: Antiobesity activity in diet-induced obese Wistar rat assessed as water intake at 10 mg/kg, ip measured upto 6 hrs relative to vehicle-treated control; assay type: functional, organism-based; set-up: dose 10 mg/kg; in short: as §1
Rattus norvegicus [4] = experiment: Antiobesity activity in diet-induced obese Wistar rat assessed as water intake at 0.1 mg/kg, ip measured after 24 hrs relative to vehicle-treated control; assay type: functional, organism-based; set-up: dose 0.1 mg/kg; in short: as §1
Cannabinoid receptor 1 = Cannabinoid receptor 1 (Homo sapiens, UniProt P21554); experiment: biochemical; assay type: cell-based, HEK293
Chain of Cannabinoid receptor 1 (P21554 whole entry): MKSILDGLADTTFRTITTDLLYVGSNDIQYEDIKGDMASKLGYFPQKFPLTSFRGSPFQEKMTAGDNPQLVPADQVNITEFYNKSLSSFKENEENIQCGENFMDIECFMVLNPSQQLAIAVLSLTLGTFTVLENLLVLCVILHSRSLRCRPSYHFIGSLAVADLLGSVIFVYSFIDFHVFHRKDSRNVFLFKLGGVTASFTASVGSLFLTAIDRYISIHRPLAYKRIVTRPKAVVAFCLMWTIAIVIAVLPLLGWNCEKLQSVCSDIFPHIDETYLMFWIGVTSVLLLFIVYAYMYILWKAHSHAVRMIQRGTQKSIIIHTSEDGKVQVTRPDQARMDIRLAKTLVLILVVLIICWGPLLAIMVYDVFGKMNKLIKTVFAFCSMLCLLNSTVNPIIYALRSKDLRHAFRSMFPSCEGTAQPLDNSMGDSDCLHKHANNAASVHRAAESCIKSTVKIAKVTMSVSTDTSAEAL

Rattus norvegicus [5] = experiment: Antiobesity activity in diet-induced obese Wistar rat assessed as reduction in food intake at 3 mg/kg, ip measured after 1 to 6 hrs relative to vehicle-treated control; assay type: functional; set-up: scale not given: the % may be the effect or the level left; details: route intraperitoneal; in short: as §1
Rattus norvegicus [6] = experiment: Antiobesity activity in diet-induced obese Wistar rat assessed as water intake at 3 mg/kg, ip measured after 24 hrs relative to vehicle-treated control; assay type: functional, organism-based; set-up: dose 3 mg/kg; in short: as §1
Rattus norvegicus [7] = experiment: Antiobesity activity in diet-induced obese Wistar rat assessed as reduction in food intake at 10 mg/kg, ip measured after 1 to 6 hrs relative to vehicle-treated control; assay type: functional; set-up: scale not given: the % may be the effect or the level left; details: route intraperitoneal; in short: as §1
Rattus norvegicus [8] = experiment: Antiobesity activity in diet-induced obese Wistar rat assessed as reduction in food intake at 3 mg/kg, ip measured after 24 hrs relative to vehicle-treated control; assay type: functional, organism-based; set-up: dose 3 mg/kg; in short: as §1
Rattus norvegicus [9] = experiment: Antiobesity activity in diet-induced obese Wistar rat assessed as reduction in food intake at 10 mg/kg, ip measured after 24 hrs relative to vehicle-treated control; assay type: functional, organism-based; set-up: dose 10 mg/kg; in short: as §1
Cannabinoid receptor 2 = Cannabinoid receptor 2 (Homo sapiens, UniProt P34972); experiment: Displacement of [3H]CP-55,940 from recombinant human CB2 receptor transfected in HEK cells; assay type: cell-based, HEK293
Chain of Cannabinoid receptor 2 (P34972 whole entry): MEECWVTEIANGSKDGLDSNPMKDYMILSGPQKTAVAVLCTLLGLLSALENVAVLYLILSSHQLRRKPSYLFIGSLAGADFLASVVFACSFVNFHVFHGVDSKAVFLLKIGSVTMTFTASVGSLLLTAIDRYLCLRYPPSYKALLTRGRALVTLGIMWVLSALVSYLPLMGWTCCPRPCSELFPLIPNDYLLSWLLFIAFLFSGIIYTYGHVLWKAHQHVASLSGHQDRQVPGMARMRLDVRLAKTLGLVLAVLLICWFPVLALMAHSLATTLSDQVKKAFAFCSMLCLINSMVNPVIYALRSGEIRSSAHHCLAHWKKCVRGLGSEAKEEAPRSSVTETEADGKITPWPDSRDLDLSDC
In short: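 Competition binding used membranes from HEK cells transfected with hCB1 or hCB2. Data are means of at least three experiments in duplicate. The selectivity index is Ki(CB2)/Ki(CB1).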

Rattus norvegicus [10] = experiment: Antiobesity activity in diet-induced obese Wistar rat assessed as water intake at 3 mg/kg, ip measured upto 6 hrs relative to vehicle-treated control; assay type: functional, organism-based; set-up: dose 3 mg/kg; in short: as §1
[11] = AUC in Wistar rat brain at 10 mg/kg, ip; assay type: ADME, organism-based; set-up: dose 10 mg/kg, route intraperitoneal
In short: (§2)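 Rats (n = 18) were dosed at 10 mg/kg i.p. in 2% Tween 80/98% saline (1 mL/kg). Plasma and brain were sampled at 30, 60, 120, 240 and 480 min and 24 h, then stored at −80 °C. Samples were extracted with internal standard and quantified by LC-MS/MS against calibration curves. Non-compartmental analysis was used, and brain penetration was taken as the AUC ratio. Values are means of three rats.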

Rattus norvegicus [12] = experiment: Antiobesity activity in diet-induced obese Wistar rat assessed as water intake at 0.1 mg/kg, ip measured upto 6 hrs relative to vehicle-treated control; assay type: functional, organism-based; set-up: dose 0.1 mg/kg; in short: as §1
[13] = Tmax in Wistar rat plasma at 10 mg/kg, ip; assay type: ADME, organism-based; set-up: dose 10 mg/kg, route intraperitoneal; in short: as §2
[14] = Half life in Wistar rat brain at 10 mg/kg, ip; assay type: ADME, organism-based; set-up: dose 10 mg/kg, route intraperitoneal; in short: as §2
Rattus norvegicus [15] = experiment: Antiobesity activity in diet-induced obese Wistar rat assessed as reduction in food intake at 0.1 mg/kg, ip measured after 1 to 6 hrs relative to vehicle-treated control; assay type: functional, organism-based; set-up: dose 0.1 mg/kg; in short: as §1
[16] = Mean residence time in Wistar rat brain at 10 mg/kg, ip; assay type: ADME, organism-based; set-up: dose 10 mg/kg, route intraperitoneal; in short: as §2
Rattus norvegicus [17] = experiment: Antiobesity activity in diet-induced obese Wistar rat assessed as water intake at 1 mg/kg, ip measured after upto 6 hrs relative to vehicle-treated control; assay type: functional, organism-based; set-up: dose 1 mg/kg; in short: as §1
Rattus norvegicus [18] = experiment: Antiobesity activity in diet-induced obese Wistar rat assessed as reduction in food intake at 1 mg/kg, ip measured after 24 hrs relative to vehicle-treated control; assay type: functional, organism-based; set-up: dose 1 mg/kg; in short: as §1
Rattus norvegicus [19] = experiment: Antiobesity activity in diet-induced obese Wistar rat assessed as reduction in food intake at 1 mg/kg, ip measured after 1 to 6 hrs relative to vehicle-treated control; assay type: functional; set-up: scale not given: the % may be the effect or the level left; details: route intraperitoneal; in short: as §1
[20] = Half life in Wistar rat plasma at 10 mg/kg, ip; assay type: ADME, organism-based; set-up: dose 10 mg/kg, route intraperitoneal; in short: as §2
[21] = Cmax in Wistar rat plasma at 10 mg/kg, ip; assay type: ADME, organism-based; set-up: dose 10 mg/kg, route intraperitoneal; in short: as §2
[22] = Cmax in Wistar rat brain at 10 mg/kg, ip; assay type: ADME, organism-based; set-up: dose 10 mg/kg, route intraperitoneal; in short: as §2
Brain = experiment: Drug level in Wistar rat brain at 10 mg/kg, ip; assay type: ADME, organism-based; set-up: dose 10 mg/kg, route intraperitoneal; details: in vivo; in short: as §2
[23] = Mean residence time in Wistar rat plasma at 10 mg/kg, ip; assay type: ADME, organism-based; set-up: dose 10 mg/kg, route intraperitoneal; in short: as §2
[24] = AUC (last) in Wistar rat plasma at 10 mg/kg, ip; assay type: ADME, organism-based; set-up: dose 10 mg/kg, route intraperitoneal, time 0 - last; in short: as §2
[25] = Tmax in Wistar rat brain at 10 mg/kg, ip; assay type: ADME, organism-based; set-up: dose 10 mg/kg, route intraperitoneal; in short: as §2

With `Cc1c(C(=O)NCCC(C)(C)C)nn(-c2ccc(Cl)cc2Cl)c1-n1c(C)ccc1C` the Activity (Rattus norvegicus [1]) was “inactive”, the Activity (Rattus norvegicus [2]) was “inactive” and the Activity (Rattus norvegicus [3]) was “inactive”. The Activity (Rattus norvegicus [4]) was “inactive”, the Ki (Cannabinoid receptor 1) was 37.5 nM and the Activity (Rattus norvegicus [5]) was 10%. For the same compound, the Activity (Rattus norvegicus [6]) was “inactive”, the Activity (Rattus norvegicus [7]) was 30% and the Activity (Rattus norvegicus [8]) was “Active”. The Activity (Rattus norvegicus [9]) was “Active”, the Ki (Cannabinoid receptor 2) was 134 nM and the Activity (Rattus norvegicus [10]) was “inactive”.

Work on `CCCCCCCNC(=O)c1nn(-c2ccc(Cl)cc2Cl)c(-n2cccc2)c1C` yielded a Ki (Cannabinoid receptor 1) of 211 nM and a Ki (Cannabinoid receptor 2) of 255 nM.

In the case of `CCCCCNC(=O)c1nn(-c2ccc(Cl)cc2Cl)c(-n2c(C)ccc2C)c1C`, the Ki (Cannabinoid receptor 1) is reported as 182 nM and the Ki (Cannabinoid receptor 2) is reported as 495 nM.

With `Cc1c(C(=O)NC(C)(C)C)nn(-c2ccc(Cl)cc2Cl)c1-n1cccc1` the Ki (Cannabinoid receptor 1) was 89.5 nM and the Ki (Cannabinoid receptor 2) was 14.6 nM.

With `CCCNC(=O)c1nn(-c2ccc(Cl)cc2Cl)c(-n2cccc2)c1C` the Ki (Cannabinoid receptor 1) was 550 nM and the Ki (Cannabinoid receptor 2) was 1500 nM.

Compound `CCCCCCCNC(=O)c1nn(-c2ccc(Cl)cc2Cl)c(-n2c(C)ccc2C)c1C` has a Ki (Cannabinoid receptor 1) of 97.2 nM and a Ki (Cannabinoid receptor 2) of 205 nM.

`CCCCCNC(=O)c1nn(-c2ccc(Cl)cc2Cl)c(-n2cccc2)c1C` gave a Ki (Cannabinoid receptor 1) of 81 nM and a Ki (Cannabinoid receptor 2) of 206 nM.

For `CCC(C)(C)NC(=O)c1nn(-c2ccc(Cl)cc2Cl)c(-n2c(C)ccc2C)c1C`, the Ki (Cannabinoid receptor 1) was 193 nM and the Ki (Cannabinoid receptor 2) was 121 nM.

`Cc1c(C(=O)NCCC(C)(C)C)nn(-c2ccc(Cl)cc2Cl)c1-n1cccc1` gave a Ki (Cannabinoid receptor 1) of 45.6 nM and a Ki (Cannabinoid receptor 2) of 52.4 nM.

`CCC(C)(C)NC(=O)c1nn(-c2ccc(Cl)cc2Cl)c(-n2cccc2)c1C` gave a Ki (Cannabinoid receptor 1) of 47.6 nM and a Ki (Cannabinoid receptor 2) of 5.7 nM.

For `Cc1c(C(=O)NC(C)C)nn(-c2ccc(Cl)cc2Cl)c1-n1cccc1`, the Ki (Cannabinoid receptor 1) was 519 nM and the Ki (Cannabinoid receptor 2) was 1130 nM.

In the case of `CCCNC(=O)c1nn(-c2ccc(Cl)cc2Cl)c(-n2c(C)ccc2C)c1C`, the Ki (Cannabinoid receptor 1) is reported as 290 nM and the Ki (Cannabinoid receptor 2) is reported as 1950 nM.

With `CCCCCCCNC(=O)c1nn(-c2ccc(F)cc2F)c(-n2c(C)ccc2C)c1C` the Ki (Cannabinoid receptor 1) was 368 nM and the Ki (Cannabinoid receptor 2) was 365 nM.

`Cc1c(C(=O)NCCCCCO)nn(-c2ccc(Cl)cc2Cl)c1-n1cccc1` showed a Ki (Cannabinoid receptor 1) of 534 nM and a Ki (Cannabinoid receptor 2) of 2340 nM.

`Cc1c(C(=O)NC(C)C)nn(-c2ccc(Cl)cc2Cl)c1-n1c(C)ccc1C` gave a Ki (Cannabinoid receptor 1) of 234 nM and a Ki (Cannabinoid receptor 2) of 1800 nM.

Work on `CCCCNC(=O)c1nn(-c2ccc(Cl)cc2Cl)c(-n2cccc2)c1C` yielded a Ki (Cannabinoid receptor 1) of 273 nM and a Ki (Cannabinoid receptor 2) of 796 nM.

Work on `Cc1c(C(=O)NCCC(C)(C)C)nn(-c2ccc(F)cc2F)c1-n1c(C)ccc1C` yielded a Ki (Cannabinoid receptor 1) of 90.7 nM and a Ki (Cannabinoid receptor 2) of 163 nM.

In the case of `Cc1c(C(=O)NC(C)(C)C)nn(-c2ccc(Cl)cc2Cl)c1-n1c(C)ccc1C`, the Ki (Cannabinoid receptor 1) is reported as 151 nM and the Ki (Cannabinoid receptor 2) is reported as 20.2 nM.

For `CCCCCCNC(=O)c1nn(-c2ccc(Cl)cc2Cl)c(-n2cccc2)c1C`, the Activity (Rattus norvegicus [1]) was “inactive”, the AUC [11] was 330 ng·h/mL and the Activity (Rattus norvegicus [2]) was “inactive”. The Activity (Rattus norvegicus [3]) was “inactive”, the Activity (Rattus norvegicus [4]) was “inactive” and the Ki (Cannabinoid receptor 1) was 124 nM. The Activity (Rattus norvegicus [12]) was “inactive”, the Tmax [13] was 0.5 h and the half-life [14] was 14.4 h. The Activity (Rattus norvegicus [15]) was “inactive”, the MRT [16] was 14.3 h and the Activity (Rattus norvegicus [6]) was “inactive”. The Activity (Rattus norvegicus [17]) was “inactive”, the Activity (Rattus norvegicus [18]) was “inactive” and the Activity (Rattus norvegicus [7]) was 25%. It also gave an Activity (Rattus norvegicus [19]) of 10%, a half-life [20] of 13.9 h and a Cmax [21] of 170 ng/mL. The Activity (Rattus norvegicus [9]) was “inactive”, the Ki (Cannabinoid receptor 2) was 383 nM and the Cmax [22] was 110 ng/mL. The Activity (Brain) was 97%, the MRT [23] was 14.8 h and the AUC(0-t) [24] was 340 ng·h/mL. It also gave a Tmax [25] of 0.5 h.

`CCCCCCC(C)NC(=O)c1nn(-c2ccc(Cl)cc2Cl)c(-n2cccc2)c1C` (stereo unspecified) showed a Ki (Cannabinoid receptor 1) of 157 nM and a Ki (Cannabinoid receptor 2) of 237 nM.

With `CCCCCCC(C)NC(=O)c1nn(-c2ccc(Cl)cc2Cl)c(-n2c(C)ccc2C)c1C` (stereo unspecified) the Ki (Cannabinoid receptor 1) was 105 nM and the Ki (Cannabinoid receptor 2) was 136 nM.

Work on `Cc1c(C(=O)NCCCCCO)nn(-c2ccc(Cl)cc2Cl)c1-n1c(C)ccc1C` yielded a Ki (Cannabinoid receptor 1) of 372 nM and a Ki (Cannabinoid receptor 2) of 3200 nM.

Compound `CCCCCCNC(=O)c1nn(-c2ccc(F)cc2F)c(-n2c(C)ccc2C)c1C` has a Ki (Cannabinoid receptor 1) of 311 nM and a Ki (Cannabinoid receptor 2) of 487 nM.

Work on `CCCCNC(=O)c1nn(-c2ccc(Cl)cc2Cl)c(-n2c(C)ccc2C)c1C` yielded a Ki (Cannabinoid receptor 1) of 123 nM and a Ki (Cannabinoid receptor 2) of 460 nM.
